# From ChEMBL document CHEMBL3108710, “Discovery of a novel class of dimeric Smac mimetics as potent IAP antagonists resulting in a clinical candidate for the treatment of cancer (AZD5582)” (J Med Chem, 2013)
# Active and inactive are the calls of the source. The rule behind the calls is not given here.
# Assays:
# BT-549 = assay: Growth inhibition of human BT549 cells; assay type: functional, cell-based
# 647-V = assay: Growth inhibition of human 647V cells; assay type: functional, cell-based
# MIA PaCa-2 = assay: Growth inhibition of human MIAPaCa2 cells; assay type: functional, cell-based
# Homo sapiens = species: Homo sapiens; assay: Growth inhibition of human 97-7 cells; assay type: functional
# MDA-MB-231 [1] = assay: Antitumor activity against human MDA-MB-231 cells xenografted in CB17 SCID mouse assessed as tumor growth inhibition at 0.1 to 3 mg/kg, iv administered once a week for 2 weeks measured twice a week for 78 days; assay type: functional, organism-based
# Outline: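 MDA-MB-231 tumors were implanted orthotopically in mice and grown to about 120 mm³ average. Vehicle or compound was then given intravenously once weekly for 2 weeks, at 0.1, 0.5 or 3.0 mg/kg. Tumor volume was measured twice weekly for 78 days and reported as geometric mean ± SE.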
# Mus musculus [2] = assay: Induction of caspase-3 cleavage in tumor of CB17 SCID mouse xenografted with human MDA-MB-231 cells at 0.05 to 3 mg/kg, iv after 4 to 18 hrs by ELISA; assay type: functional, organism-based
# Outline: (§1)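 Mice bearing MDA-MB-231 xenografts received a single intravenous dose. Intratumoral cIAP1 protein and cleaved caspase-3 levels were measured at 4, 6 and 18 h postdose.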
# Mus musculus [3] = assay: Induction of cIAP1 degradation in tumor of CB17 SCID mouse xenografted with human MDA-MB-231 cells at 0.05 to 3 mg/kg, iv up to 18 hrs by ELISA; assay type: functional, organism-based; outline: as §1
# MDA-MB-231 [4] = assay: Induction of apoptosis in human MDA-MB-231 cells assessed as cell death at 0.5 to 1.5 nM preincubated for 1 to 3 hrs followed by compound-washout measured after 72 hrs by MTS assay; assay type: functional, cell-based
# Outline: (§2)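 MDA-MB-231 cells were exposed to increasing compound concentrations for 1 or 3 h, rinsed, then given drug-free medium. Active caspase-3 per well was read at 24 h total. Survival was measured by MTS at 72 h total; 0% survival means complete cell death.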
# MDA-MB-231 [5] = assay: Induction of apoptosis in human MDA-MB-231 cells assessed as caspase-3 cleavage at 0.5 to 1.5 nM preincubated for 1 to 3 hrs followed by compound-washout measured after 24 hrs by luciferase reporter gene assay; assay type: functional, cell-based; outline: as §2
# [6] = target: T1, E3 ubiquitin-protein ligase XIAP (Homo sapiens, UniProt P98170); assay: Inhibition of XIAP-caspase-9 interaction in human MDA-MB-231 cells at 1 uM after 4 hrs by immunoprecipitation assay; assay type: cell-based
# Outline: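 MDA-MB-231 cells were left untreated or exposed to 1 μM compound for 4 h. Caspase-9 was immunoprecipitated from the lysates, and caspase-9–XIAP complexes were detected by blotting.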
# [7] = target: T1, E3 ubiquitin-protein ligase XIAP; assay: Binding affinity to XIAP in human MDA-MB-231 cells assessed as effect on protein level at 0.1 to 100 nM after 4 hrs by Western blotting analysis; assay type: cell-based
# Outline: (§3)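 MDA-MB-231 cells were treated with a range of compound concentrations. IAP protein levels were assessed by western blot: cIAP2 after 1 h, XIAP after 4 h.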
# [8] = target: T2, Baculoviral IAP repeat-containing protein 3 (Homo sapiens, UniProt Q13489); assay: Binding affinity to cIAP2 in human MDA-MB-231 cells assessed as induction of protein degradation at 0.03 to 1 nM after 1 hr by Western blotting analysis; assay type: cell-based; outline: as §3
# [9] = target: T3, Baculoviral IAP repeat-containing protein 2 (Homo sapiens, UniProt Q13490); assay: Binding affinity to cIAP1 in human MDA-MB-231 cells assessed as induction of protein degradation after 1 hr by Western blotting analysis; assay type: cell-based
# [10] = Apparent permeability from apical to basolateral side in human Caco2 cells; assay type: ADME, cell-based; conditions: Caco-2
# [11] = Aqueous equilibrium solubility of compound in phosphate buffer at pH 7.4 after 24 hrs by HPLC-UV analysis; assay type: physicochemical
# MDA-MB-231 [12] = assay: Antiproliferative activity against human MDA-MB-231 cells assessed as growth inhibition after 48 hrs by Alamar Blue assay; assay type: functional; conditions: MDA-MB-231, 48 h
# [13] = target: T3, Baculoviral IAP repeat-containing protein 2; assay: Binding affinity to cIAP1 in human MDA-MB-231 cells assessed as induction of protein degradation after 1 hr by ELISA; assay type: cell-based
# [14] = AUC in Han Wistar rat at 0.8 mg/kg, iv by LC-MS/MS analysis; assay type: ADME, organism-based; design: dose 0.8 mg/kg, route intravenous; conditions: plasma
# Outline: (§4)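 Rat PK after a single intravenous bolus. Parameters derived from plasma levels: total plasma clearance, steady-state volume of distribution, half-life and AUC.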
# [15] = Elimination half life in Han Wistar rat at 0.8 mg/kg, iv by LC-MS/MS analysis; assay type: ADME, organism-based; design: dose 0.8 mg/kg, route intravenous; conditions: in vivo, read-out: beta t1/2 (converted); outline: as §4
# [16] = Volume of distribution at steady state in Han Wistar rat at 0.8 mg/kg, iv by LC-MS/MS analysis; assay type: ADME, organism-based; design: dose 0.8 mg/kg, route intravenous; conditions: in vivo, read-out: Vdss; outline: as §4
# [17] = Total plasma clearance in Han Wistar rat at 0.8 mg/kg, iv by LC-MS/MS analysis; assay type: ADME, organism-based; design: dose 0.8 mg/kg, route intravenous; outline: as §4
# [18] = Aqueous solubility of the compound at pH 4 to 6; assay type: physicochemical
# [19] = AUC in Han Wistar rat at 1 mg/kg, iv by LC-MS/MS analysis; assay type: ADME, organism-based; design: dose 1 mg/kg, route intravenous; conditions: plasma; outline: as §4
# [20] = Elimination half life in Han Wistar rat at 1 mg/kg, iv by LC-MS/MS analysis; assay type: ADME, organism-based; design: dose 1 mg/kg, route intravenous; conditions: in vivo, read-out: beta t1/2 (converted); outline: as §4
# [21] = Volume of distribution at steady state in Han Wistar rat at 1 mg/kg, iv by LC-MS/MS analysis; assay type: ADME, organism-based; design: dose 1 mg/kg, route intravenous; conditions: in vivo, read-out: Vdss; outline: as §4
# [22] = Total plasma clearance in Han Wistar rat at 1 mg/kg, iv by LC-MS/MS analysis; assay type: ADME, organism-based; design: dose 1 mg/kg, route intravenous; outline: as §4
# [23] = AUC in Han Wistar rat at 0.5 mg/kg, iv by LC-MS/MS analysis; assay type: ADME, organism-based; design: dose 0.5 mg/kg, route intravenous; conditions: plasma; outline: as §4
# [24] = Elimination half life in Han Wistar rat at 0.5 mg/kg, iv by LC-MS/MS analysis; assay type: ADME, organism-based; design: dose 0.5 mg/kg, route intravenous; conditions: in vivo, read-out: beta t1/2 (converted); outline: as §4
# [25] = Volume of distribution at steady state in Han Wistar rat at 0.5 mg/kg, iv by LC-MS/MS analysis; assay type: ADME, organism-based; design: dose 0.5 mg/kg, route intravenous; conditions: in vivo, read-out: Vdss; outline: as §4
# [26] = Total plasma clearance in Han Wistar rat at 0.5 mg/kg, iv by LC-MS/MS analysis; assay type: ADME, organism-based; design: dose 0.5 mg/kg, route intravenous; outline: as §4
# [27] = target: T3, Baculoviral IAP repeat-containing protein 2; assay: Displacement of AbuRPFK-5FAM from GST-tagged cIAP1 BIR3 domain (L250 to G350) (unknown origin) after 20 mins by fluorescence polarization assay
# Outline: (§5)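 Competitive fluorescence polarization binding assay. Measures displacement of a 5-carboxyfluorescein-tagged synthetic peptide from the AVPI groove of the isolated BIR domain.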
# [28] = Chemical stability of the compound assessed as amide hydrolysis at pH >8; assay type: physicochemical
# [29] = Chemical stability of the compound assessed as amide hydrolysis at pH 1; assay type: physicochemical; conditions: buffer
# [30] = Photostability of the compound; assay type: physicochemical
# [31] = Hydrolytic stability of the compound at pH 4 to 6; assay type: physicochemical; conditions: buffer
# [32] = target: T1, E3 ubiquitin-protein ligase XIAP; assay: Displacement of AbuRPFK-5FAM from GST-tagged XIAP BIR2 domain ([…] to P260) (unknown origin) after 20 mins by fluorescence polarization assay; outline: as §5
# [33] = target: T2, Baculoviral IAP repeat-containing protein 3; assay: Displacement of AbuRPFK-5FAM from GST-tagged cIAP2 BIR3 domain (I235 to A336) (unknown origin) after 20 mins by fluorescence polarization assay; outline: as §5
# [34] = target: T1, E3 ubiquitin-protein ligase XIAP; assay: Displacement of AbuRPFK-5FAM from GST-tagged XIAP BIR3 domain (N252 to E350) (unknown origin) after 20 mins by fluorescence polarization assay; outline: as §5
# T3 sequence (Q13490 whole entry): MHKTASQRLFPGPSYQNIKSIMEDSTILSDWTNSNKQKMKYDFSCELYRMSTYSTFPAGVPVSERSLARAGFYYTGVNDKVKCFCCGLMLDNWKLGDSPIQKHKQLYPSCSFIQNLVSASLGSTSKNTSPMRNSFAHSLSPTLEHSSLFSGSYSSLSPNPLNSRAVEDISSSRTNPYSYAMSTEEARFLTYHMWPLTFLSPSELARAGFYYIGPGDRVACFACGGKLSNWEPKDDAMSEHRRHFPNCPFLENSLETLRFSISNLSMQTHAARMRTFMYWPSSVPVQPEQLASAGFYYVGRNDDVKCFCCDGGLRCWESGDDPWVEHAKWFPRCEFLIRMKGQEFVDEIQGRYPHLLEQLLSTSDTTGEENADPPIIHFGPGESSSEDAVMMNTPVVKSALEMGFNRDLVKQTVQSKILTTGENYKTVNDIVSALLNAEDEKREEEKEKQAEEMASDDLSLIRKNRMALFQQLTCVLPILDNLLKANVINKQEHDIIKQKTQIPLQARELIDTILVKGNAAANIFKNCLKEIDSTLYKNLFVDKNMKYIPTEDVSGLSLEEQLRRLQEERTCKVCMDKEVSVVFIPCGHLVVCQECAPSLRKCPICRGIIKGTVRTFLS
# T1 sequence (P98170 whole entry): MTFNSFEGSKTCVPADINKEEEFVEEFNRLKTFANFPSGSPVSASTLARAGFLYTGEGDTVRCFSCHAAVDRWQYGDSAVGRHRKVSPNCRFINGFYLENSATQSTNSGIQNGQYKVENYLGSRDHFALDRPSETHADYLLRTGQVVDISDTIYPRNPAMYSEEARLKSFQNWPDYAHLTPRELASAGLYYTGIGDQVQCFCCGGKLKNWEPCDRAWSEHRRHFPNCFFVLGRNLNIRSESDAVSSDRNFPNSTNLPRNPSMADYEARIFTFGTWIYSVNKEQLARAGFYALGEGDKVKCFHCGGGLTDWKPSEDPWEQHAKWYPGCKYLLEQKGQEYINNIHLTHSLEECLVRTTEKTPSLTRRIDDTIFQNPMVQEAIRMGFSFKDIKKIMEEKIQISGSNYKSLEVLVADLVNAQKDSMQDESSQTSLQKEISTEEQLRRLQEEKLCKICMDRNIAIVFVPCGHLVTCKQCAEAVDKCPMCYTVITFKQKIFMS
# T2 sequence (Q13489 whole entry): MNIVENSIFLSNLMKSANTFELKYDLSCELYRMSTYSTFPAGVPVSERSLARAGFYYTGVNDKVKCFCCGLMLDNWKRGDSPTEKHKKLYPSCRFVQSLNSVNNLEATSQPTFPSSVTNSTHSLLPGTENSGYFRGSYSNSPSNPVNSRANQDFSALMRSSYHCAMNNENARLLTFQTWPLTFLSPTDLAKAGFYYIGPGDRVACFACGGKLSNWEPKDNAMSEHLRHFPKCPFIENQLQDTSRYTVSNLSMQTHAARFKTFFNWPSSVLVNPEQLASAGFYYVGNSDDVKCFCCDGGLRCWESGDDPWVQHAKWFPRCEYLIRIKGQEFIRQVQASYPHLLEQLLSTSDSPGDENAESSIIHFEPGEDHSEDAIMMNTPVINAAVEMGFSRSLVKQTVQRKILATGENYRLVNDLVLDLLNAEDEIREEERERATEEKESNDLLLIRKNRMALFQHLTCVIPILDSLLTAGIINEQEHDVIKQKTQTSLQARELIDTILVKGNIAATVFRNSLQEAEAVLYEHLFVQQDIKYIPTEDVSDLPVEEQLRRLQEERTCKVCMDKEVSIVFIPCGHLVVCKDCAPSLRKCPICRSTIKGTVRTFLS
smiles,measurement,setting,value
CN[C@@H](C)C(=O)N[C@H](C(=O)N1CCC[C@H]1C(=O)N[C@H]1c2ccccc2C[C@H]1OCC#CC#CCO[C@@H]1Cc2ccccc2[C@@H]1NC(=O)[C@@H]1CCCN1C(=O)[C@@H](NC(=O)[C@H](C)NC)C1CCCCC1)C1CCCCC1 [listing 1 of 2 here],growth inhibition (GI),BT-549,Active
same,growth inhibition (GI),647-V,Active
same,growth inhibition (GI),MIA PaCa-2,Active
same,growth inhibition (GI),Homo sapiens,Active
same,TGI,MDA-MB-231 [1],Active
same,Activity,Mus musculus [2],Active
same,Activity,Mus musculus [3],Active
same,Activity,MDA-MB-231 [4],Active
same,Activity,MDA-MB-231 [5],Active
same,inhibition,[6],Active
same,Activity,[7],inactive
same,Activity,[8],Active
same,Activity,[9],Dose-dependent effect
CN[C@@H](C)C(=O)N[C@H](C(=O)N1CCC[C@H]1C(=O)N[C@H]1c2ccccc2C[C@H]1OCC#CC#CCO[C@@H]1Cc2ccccc2[C@@H]1NC(=O)[C@@H]1CCCN1C(=O)[C@@H](NC(=O)[C@H](C)NC)C(C)(C)C)C(C)(C)C,Papp A→B,[10],< 0.1 ×10⁻⁶ cm/s
same,solubility thermodynamic at 24 h,[11],> 1000 µM
same,GI50,MDA-MB-231 [12],< 2.4 nM
same,EC50,[13],0.4 nM
CN[C@@H](C)C(=O)N[C@H](C(=O)N1CCC[C@H]1C(=O)N[C@H]1c2ccccc2C[C@H]1OCCCCCCO[C@@H]1Cc2ccccc2[C@@H]1NC(=O)[C@@H]1CCCN1C(=O)[C@@H](NC(=O)[C@H](C)NC)C1CCCCC1)C1CCCCC1,AUC,[14],262 ng·h/mL
same,half-life,[15],3.6 h
same,Vd,[16],1.4 L/kg
same,clearance,[17],45 mL/min/kg
same,GI50,MDA-MB-231 [12],< 0.1 nM
same,EC50,[13],0.1 nM
CN[C@@H](C)C(=O)N[C@H](C(=O)N1CCC[C@H]1C(=O)N[C@H]1c2ccccc2C[C@H]1OCC#CC#CCO[C@@H]1Cc2ccccc2[C@@H]1NC(=O)[C@@H]1CCCN1C(=O)[C@@H](NC(=O)[C@H](C)NC)C1CCCCC1)C1CCCCC1.Cl.Cl,solubility,[18],> 7000 µg/mL
CN[C@@H](C)C(=O)N[C@H](C(=O)N1CCC[C@H]1C(=O)N[C@H]1c2ccccc2C[C@H]1OCCOCCO[C@@H]1Cc2ccccc2[C@@H]1NC(=O)[C@@H]1CCCN1C(=O)[C@@H](NC(=O)[C@H](C)NC)C1CCCCC1)C1CCCCC1,AUC,[19],206 ng·h/mL
same,half-life,[20],1.2 h
same,Vd,[21],1.9 L/kg
same,clearance,[22],80 mL/min/kg
same,GI50,MDA-MB-231 [12],< 0.1 nM
same,EC50,[13],0.6 nM
CN[C@@H](C)C(=O)N[C@H](C(=O)N1CCC[C@H]1C(=O)N[C@H]1c2ccccc2C[C@H]1NC(=O)c1ccc(C(=O)N[C@@H]2Cc3ccccc3[C@@H]2NC(=O)[C@@H]2CCCN2C(=O)[C@@H](NC(=O)[C@H](C)NC)C2CCCCC2)cc1)C1CCCCC1,AUC,[23],230 ng·h/mL
same,half-life,[24],6.6 h
same,Vd,[25],1.4 L/kg
same,clearance,[26],37 mL/min/kg
same,GI50,MDA-MB-231 [12],6 nM
same,EC50,[13],124 nM
same,inhibition,[27],Active
CN[C@@H](C)C(=O)N[C@H](C(=O)N1CCC[C@H]1C(=O)N[C@H]1c2ccccc2C[C@H]1OCC#CC#CCO[C@@H]1Cc2ccccc2[C@@H]1NC(=O)[C@@H]1CCCN1C(=O)[C@@H](NC(=O)[C@H](C)NC)C1CCCCC1)C1CCCCC1 [listing 2 of 2 here],Stability,[28],Unstable
same,Stability,[29],Unstable
same,Stability,[30],Stable
same,Stability,[31],Stable
same,IC50,[32],21 nM
same,IC50,[33],21 nM
same,AUC,[23],166 ng·h/mL
same,half-life,[24],0.5 h
same,Vd,[25],0.8 L/kg
same,clearance,[26],50 mL/min/kg
same,Papp A→B,[10],< 0.1 ×10⁻⁶ cm/s
same,GI50,MDA-MB-231 [12],< 0.06 nM
same,EC50,[13],0.1 nM
same,IC50,[34],15 nM
same,IC50,[27],15 nM
